In ChEMBL document CHEMBL4689842, “EUbOPEN Chemogenomics Library wave 1” (2021):

Tested on: U2OS
Test: Multiplex assay against U2OS
Assay type: toxicity, cell-based
Settings: human
Procedure, shortened: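 Live cells carried four stains from seeding: Hoechst33342, BioTracker Green Microtubule Cytoskeleton Dye, MitoTracker Red and Annexin V Alexa Fluor 680. They were imaged on a CQ1 microscope at 37°C and 5% CO2 after compound addition. Using CellPathfinder machine-learning gating, cells were split into Hoechst high-intensity objects or normal cells, normal cells into healthy, pyknosed or fragmented nuclei, and pyknosed cells into mitotic or apoptotic; tubulin, mitochondrial-mass and membrane-permeability phenotypes are per cents of healthy-nucleus cells.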

[1] = 12 h, 1 µM, compound concentration 1 uM, replicate 1
[2] = 12 h, 1 µM, compound concentration 1 uM, replicate 2
[3] = 12 h, 10 µM, compound concentration 10 uM, replicate 1
[4] = 12 h, 10 µM, compound concentration 10 uM, replicate 2
[5] = 24 h, 1 µM, compound concentration 1 uM, replicate 1
[6] = 24 h, 1 µM, compound concentration 1 uM, replicate 2
[7] = 24 h, 10 µM, compound concentration 10 uM, replicate 1
[8] = 24 h, 10 µM, compound concentration 10 uM, replicate 2
[9] = 48 h, 1 µM, compound concentration 1 uM, replicate 1
[10] = 48 h, 1 µM, compound concentration 1 uM, replicate 2
[11] = 48 h, 10 µM, compound concentration 10 uM, replicate 1
[12] = 48 h, 10 µM, compound concentration 10 uM, replicate 2

SMILES: COc1cc(N2CCN(C)CC2)ccc1Nc1ncc2c(n1)N(C)c1ccccc1C(=O)N2C
- Population Apoptotic (%) [1]: 33%
- Population Fragmented Nuclei (%) [1]: 12%
- Population Healthy Nuclei (%) [1]: 72%
- Population Hoechst High Intensity Objects (%) [1]: 6%
- Population Membrane Permeable-Phenotype (%) [1]: 6%
- Population Mitochondria Different-Phenotype (%) [1]: 25%
- Population Mitotic Cells (%) [1]: 66%
- Population Normal (%) [1]: 93%
- Population Pyknosed Nuclei (%) [1]: 14%
- Population Tubulin-Different-Phenotype (%) [1]: 17%
- Total Cell Count [1]: 199
- Population Apoptotic (%) [2]: 40%
- Population Fragmented Nuclei (%) [2]: 5%
- Population Healthy Nuclei (%) [2]: 82%
- Population Hoechst High Intensity Objects (%) [2]: 4%
- Population Membrane Permeable-Phenotype (%) [2]: 9%
- Population Mitochondria Different-Phenotype (%) [2]: 21%
- Population Mitotic Cells (%) [2]: 60%
- Population Normal (%) [2]: 95%
- Population Pyknosed Nuclei (%) [2]: 12%
- Population Tubulin-Different-Phenotype (%) [2]: 15%
- Total Cell Count [2]: 104
- Population Apoptotic (%) [3]: 60%
- Population Fragmented Nuclei (%) [3]: 11%
- Population Healthy Nuclei (%) [3]: 66%
- Population Hoechst High Intensity Objects (%) [3]: 7%
- Population Membrane Permeable-Phenotype (%) [3]: 22%
- Population Mitochondria Different-Phenotype (%) [3]: 96%
- Population Mitotic Cells (%) [3]: 39%
- Population Normal (%) [3]: 92%
- Population Pyknosed Nuclei (%) [3]: 21%
- Population Tubulin-Different-Phenotype (%) [3]: 99%
- Total Cell Count [3]: 177
- Population Apoptotic (%) [4]: 66%
- Population Fragmented Nuclei (%) [4]: 15%
- Population Healthy Nuclei (%) [4]: 61%
- Population Hoechst High Intensity Objects (%) [4]: 5%
- Population Membrane Permeable-Phenotype (%) [4]: 21%
- Population Mitotic Cells (%) [4]: 33%
- Population Normal (%) [4]: 94%
- Population Pyknosed Nuclei (%) [4]: 23%
- Population Tubulin-Different-Phenotype (%) [4]: 100%
- Total Cell Count [4]: 42
- Population Apoptotic (%) [5]: 29%
- Population Fragmented Nuclei (%) [5]: 11%
- Population Hoechst High Intensity Objects (%) [5]: 5%
- Population Membrane Permeable-Phenotype (%) [5]: 3%
- Population Mitochondria Different-Phenotype (%) [5]: 8%
- Population Mitotic Cells (%) [5]: 70%
- Population Normal (%) [5]: 94%
- Population Pyknosed Nuclei (%) [5]: 12%
- Population Tubulin-Different-Phenotype (%) [5]: 8%
- Total Cell Count [5]: 187
- Population Apoptotic (%) [6]: 50%
- Population Fragmented Nuclei (%) [6]: 9%
- Population Healthy Nuclei (%) [6]: 75%
- Population Hoechst High Intensity Objects (%) [6]: 6%
- Population Membrane Permeable-Phenotype (%) [6]: 6%
- Population Mitochondria Different-Phenotype (%) [6]: 12%
- Population Mitotic Cells (%) [6]: 50%
- Population Normal (%) [6]: 93%
- Population Pyknosed Nuclei (%) [6]: 14%
- Population Tubulin-Different-Phenotype (%) [6]: 6%
- Total Cell Count [6]: 101
- Population Apoptotic (%) [7]: 69%
- Population Fragmented Nuclei (%) [7]: 18%
- Population Healthy Nuclei (%) [7]: 50%
- Population Hoechst High Intensity Objects (%) [7]: 7%
- Population Membrane Permeable-Phenotype (%) [7]: 19%
- Population Mitochondria Different-Phenotype (%) [7]: 94%
- Population Mitotic Cells (%) [7]: 30%
- Population Normal (%) [7]: 92%
- Population Pyknosed Nuclei (%) [7]: 30%
- Population Tubulin-Different-Phenotype (%) [7]: 97%
- Total Cell Count [7]: 204
- Population Apoptotic (%) [8]: 76%
- Population Fragmented Nuclei (%) [8]: 11%
- Population Healthy Nuclei (%) [8]: 63%
- Population Hoechst High Intensity Objects (%) [8]: 8%
- Population Membrane Permeable-Phenotype (%) [8]: 30%
- Population Mitochondria Different-Phenotype (%) [8]: 93%
- Population Mitotic Cells (%) [8]: 23%
- Population Normal (%) [8]: 91%
- Population Pyknosed Nuclei (%) [8]: 25%
- Population Tubulin-Different-Phenotype (%) [8]: 66%
- Total Cell Count [8]: 44
- Population Apoptotic (%) [9]: 42%
- Population Fragmented Nuclei (%) [9]: 7%
- Population Healthy Nuclei (%) [9]: 77%
- Population Membrane Permeable-Phenotype (%) [9]: 4%
- Population Mitochondria Different-Phenotype (%) [9]: 5%
- Population Mitotic Cells (%) [9]: 57%
- Population Pyknosed Nuclei (%) [9]: 14%
- Population Tubulin-Different-Phenotype (%) [9]: 8%
- Total Cell Count [9]: 182
- Population Apoptotic (%) [10]: 60%
- Population Fragmented Nuclei (%) [10]: 5%
- Population Healthy Nuclei (%) [10]: 76%
- Population Hoechst High Intensity Objects (%) [10]: 3%
- Population Membrane Permeable-Phenotype (%) [10]: 9%
- Population Mitochondria Different-Phenotype (%) [10]: 16%
- Population Mitotic Cells (%) [10]: 40%
- Population Normal (%) [10]: 96%
- Population Pyknosed Nuclei (%) [10]: 18%
- Population Tubulin-Different-Phenotype (%) [10]: 11%
- Total Cell Count [10]: 88
- Population Apoptotic (%) [11]: 84%
- Population Fragmented Nuclei (%) [11]: 21%
- Population Healthy Nuclei (%) [11]: 42%
- Population Hoechst High Intensity Objects (%) [11]: 7%
- Population Membrane Permeable-Phenotype (%) [11]: 18%
- Population Mitotic Cells (%) [11]: 15%
- Population Normal (%) [11]: 92%
- Population Pyknosed Nuclei (%) [11]: 35%
- Population Tubulin-Different-Phenotype (%) [11]: 82%
- Total Cell Count [11]: 297
- Population Apoptotic (%) [12]: 63%
- Population Fragmented Nuclei (%) [12]: 11%
- Population Healthy Nuclei (%) [12]: 46%
- Population Hoechst High Intensity Objects (%) [12]: 19%
- Population Membrane Permeable-Phenotype (%) [12]: 33%
- Population Mitochondria Different-Phenotype (%) [12]: 90%
- Population Mitotic Cells (%) [12]: 36%
- Population Normal (%) [12]: 80%
- Population Pyknosed Nuclei (%) [12]: 42%
- Population Tubulin-Different-Phenotype (%) [12]: 61%
- Total Cell Count [12]: 57
